In PubChem BioAssay:
Results filed as inconclusive are left out.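 The calls were made as follows, unless noted: active = viability increase at or above a cutoff of the median across tested compounds plus 3 SD (cut at about 8.5% in these data, passing the limit was not always enough); inconclusive = some gains above the cutoff, reason not given; inactive = the rest.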

Legend:
[1] = S. cerevisiae growth inhibition in permissive medium (OD615), pilot counter-assay for S. cerevisiae lifespan shortening project, permissive growth control (AID 705;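 active = growth inhibition above 25% in both replicates, a cutoff set 3 SD above the mean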); conditions: OD615, 24 h, at 10 µM, hits give high values
Summary of the method: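 Timing: 24 h exposure, 30 °C / Material: Saccharomyces cerevisiae strain carrying genetically modified DeaD replicative-lifespan system / Signal: OD at 615 nm / Compound: 10 µM single dose, 0.25% DMSO / Medium: SC raffinose/galactose permissive medium / Evaluation: reduction in yeast growth (OD615)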

[2] = S. cerevisiae growth inhibition in restrictive medium, OD615, pilot screen, restrictive growth control, yeast lifespan reduction project (AID 706;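 active = growth inhibition above a set limit, 3 SD over mean compound inhibition, in both replicates, cut at about 43% in these data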;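 also: modified DeaD lifespan yeast strain shifted to restrictive glucose medium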); conditions: OD615, 48 h, at 10 µM, hits give high values
Summary of the method: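 System: Engineered S. cerevisiae DeaD strain | Detection: OD615 | Buffer or medium: CSMM-D glucose medium | Doses: 10 µM compound, 0.25% DMSO | Timing: 4 h pre-growth plus 48 h compound exposure, 30 °C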

[3] = doxorubicin toxicity protection in MRP-1 cells – H69AR cells, CellTiter-Glo, duplicate, MRP-1 activator project, pilot screen (AID 807); conditions: H69AR viability with doxorubicin, CellTiter-Glo luminescence; at 10 µM; hits give high values;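 also: compound pretreatment 18-22 h then 72 h combined with doxorubicin; 0% = doxorubicin alone and 100% = vehicle without doxorubicin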
[4] = viability of HCT116 without oncogenic beta-catenin – human colon tumor cells, pilot screen (AID 823;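 active = cell viability at or below a set limit in both duplicate runs, the limit being the all-compound median minus 4 SD, cut at about 23% in these data, passing the limit was not always enough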;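 also: 0% = wells killed by 20 µM Hyamine and 100% = untreated DMSO cell wells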); conditions: HCT116 beta-catenin knockout viability, CellTiter-Glo, 60 h; at 10 µM; hits give low values
[5] = viability of PTEN-null HCT116 cells – cell-based, HCT116 clonal line, CellTiter-Glo, pilot screen (AID 824;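 active = viability at or below 27.92% in each of two runs, the all-compound median minus 4 SD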;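 also: 0% = 20 µM Hyamine control and 100% = vehicle cell control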); conditions: HCT116 PTEN-deleted viability, 60 h, at 10 µM, hits give low values
[6] = RAM pathway blockade in budding yeast – dse1pr::URA3 reporter, 5-FOA selection, pilot screen (AID 869;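 active = inhibition over a set limit, the all-compound mean plus 3 SD, in both replicate runs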;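 also: 0% = DMSO wells with no growth and 100% = 10 µM 1-NA-PP1 with full growth; RAM network block rescues cells from 5-FOA so hits raise OD615 growth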); conditions: S. cerevisiae dse1pr::URA3 5-FOA growth, OD615, 2 d; at 10 µM; hits give high values; strain carries analog-sensitive mutant Cbk1 kinase
[7] = RAM signaling pathway blockade in yeast – S. cerevisiae, Pdr1DBD-CYC8 efflux-inhibited sensitized strain, primary screen (AID 1298;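 active = RAM network inhibition above 8.4% in each of two replicates, 3 SD over the compound average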;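 also: 0% = DMSO untreated cells without growth and 100% = 10 µM 1-NA-PP1 full growth; higher means more yeast growth rescued from 5-FOA killing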); conditions: S. cerevisiae cbk1-as DSE1-URA3 strain, 5-FOA growth OD615, 2 d; at 50 µM; hits give high values

CCN1CCN(CCCNC(=O)Cn2cc3c(n2)CCCC3)CC1
inactive: growth inhibition [1] -5.34% | growth inhibition [2] 0.355% | viability increase [3] -1.2% | viability [4] 108% | viability [5] 97.2% | inhibition [6] 0.945% | RAM network inhibition [7] 0.76%

O=C(NCCn1ccc2ccccc21)c1ccc2c(c1)OCO2
inactive: growth inhibition [1] -2.72% | growth inhibition [2] -4.68% | viability increase [3] 0.1% | viability [4] 101% | viability [5] 94.4% | inhibition [6] 0.58% | RAM network inhibition [7] 6.97%

Cc1cc(Nc2cccc(Cl)c2C)n2ncnc2n1
inactive: growth inhibition [1] -2.94% | growth inhibition [2] -1.32% | viability increase [3] -1.11% | viability [4] 94.2% | viability [5] 95% | inhibition [6] 2.26% | RAM network inhibition [7] 2.35%

O=C(NCCN1C(=O)C2C3C=CC(C3)C2C1=O)Nc1ccc(Br)cc1 (centres undefined)
inactive: growth inhibition [1] -9% | growth inhibition [2] 9.2% | viability increase [3] -1.13% | viability [4] 103% | viability [5] 88.3% | inhibition [6] 0.81% | RAM network inhibition [7] 0.1%

CSc1cccc(NC(=O)CN(c2cc(C)ccc2C)S(C)(=O)=O)c1
inactive: growth inhibition [1] -4.02% | growth inhibition [2] -2.52% | viability increase [3] -3.54% | viability [4] 77.4% | viability [5] 79.8% | inhibition [6] -0.95% | RAM network inhibition [7] 1.46%

CCC(CO)Nc1ncnc2c1cnn2-c1ccc(OC)cc1 (centres undefined)
inactive: growth inhibition [1] -7.48% | growth inhibition [2] -7.47% | viability increase [3] 0.37% | viability [4] 104% | viability [5] 101% | inhibition [6] 2.01% | RAM network inhibition [7] -1.98%

COc1ccc(C)cc1NC(=O)CN(c1ccccc1F)S(C)(=O)=O
inactive: growth inhibition [1] -8.48% | growth inhibition [2] -0.695% | viability increase [3] -1.51% | viability [4] 94.6% | viability [5] 103% | inhibition [6] -0.63% | RAM network inhibition [7] 0.32%

O=C(CCSc1ccccc1)NCCSc1ccccn1
inactive: growth inhibition [1] -12.8% | growth inhibition [2] -12% | viability increase [3] -2.49% | viability [4] 96.3% | viability [5] 94.6% | inhibition [6] 2.69% | RAM network inhibition [7] 0.53%

O=C(COC(=O)C1(c2ccccc2F)CCCC1)N1CCN(C(=O)c2ccco2)CC1
inactive: growth inhibition [1] -13.4% | growth inhibition [2] -13.8% | viability increase [3] -2.48% | viability [4] 87.3% | viability [5] 95.4% | inhibition [6] 0.995% | RAM network inhibition [7] 1.19%

Cc1cc(C)cc(OCC(O)CN2C(=O)NC(C)(C)C2=O)c1 (centres undefined)
inactive: growth inhibition [1] 2.01% | growth inhibition [2] 2.59% | viability increase [3] 0.13% | viability [4] 108% | viability [5] 103% | inhibition [6] -0.255% | RAM network inhibition [7] 2.26%

CCOC(=O)c1ccc(NC2c3ccccc3C(=O)N2c2cccnc2)cc1 (centres undefined)
inactive: growth inhibition [1] 0.43% | growth inhibition [2] 1.2% | viability increase [3] -3.72% | viability [4] 65.5% | viability [5] 67.6% | inhibition [6] 0.67% | RAM network inhibition [7] 2.21%

CCc1ccc(C(=O)NCc2cccs2)s1
inactive: growth inhibition [1] -5.71% | growth inhibition [2] 4.03% | viability increase [3] 1.53% | viability [4] 104% | viability [5] 97.1% | inhibition [6] 0.715% | RAM network inhibition [7] -1.7%

CCCC1(C(=O)O)NC(c2cccc(OC)c2O)C2C(=O)N(c3ccccc3)C(=O)C21 (centres undefined)
inactive: growth inhibition [1] -0.085% | growth inhibition [2] -4.29% | viability increase [3] -0.36% | viability [4] 96.4% | viability [5] 97.4% | inhibition [6] 0.49% | RAM network inhibition [7] -0.78%

CCn1cc(SCC(N)=O)c2ccccc21
inactive: growth inhibition [1] -13.8% | growth inhibition [2] -17.4% | viability increase [3] 0.17% | viability [4] 99.1% | viability [5] 92.3% | inhibition [6] 1.14% | RAM network inhibition [7] 8.71%

Cc1cccc(C)c1NC(=O)C1(N(Cc2ccco2)C(=O)CC2NC(=O)NC2=O)CCCCC1 (centres undefined)
inactive: growth inhibition [1] -7.47% | growth inhibition [2] -10.5% | viability increase [3] -2.27% | viability [4] 92.7% | viability [5] 93.9% | inhibition [6] 1.23% | RAM network inhibition [7] 0.68%

Cc1noc(C)c1S(=O)(=O)NCc1ccc2c(c1)OCO2
inactive: growth inhibition [1] -1.3% | growth inhibition [2] -6.16% | viability increase [3] -1.12% | viability [4] 97.5% | viability [5] 93.6% | inhibition [6] 2.77% | RAM network inhibition [7] 0.27%

CC(C)C(=O)Nc1ccc(Nc2ccccc2)cc1
inactive: growth inhibition [1] -3.29% | growth inhibition [2] -8.34% | viability increase [3] 0.79% | viability [4] 105% | viability [5] 104% | inhibition [6] 0.87% | RAM network inhibition [7] 2.52%

O=C(Cn1cnc2c(cnn2-c2ccc(Cl)cc2)c1=O)NC1CCCCC1
inactive: growth inhibition [1] -1.74% | growth inhibition [2] 6.22% | viability increase [3] -3.89% | viability [4] 91.3% | viability [5] 91.7% | inhibition [6] 3.79% | RAM network inhibition [7] 2.4%

Cc1cc(NC(=O)CSc2nc3c(c(=O)n2-c2ccccc2)SC(C)C3)no1 (centres undefined)
inactive: growth inhibition [1] -3.02% | growth inhibition [2] -11.7% | viability increase [3] -2.58% | viability [4] 93% | viability [5] 91.2% | inhibition [6] 4.66% | RAM network inhibition [7] 1.22%

CC1CN(CCC(=O)Nc2ccc3c(c2)CCC3)CC(C)O1 (centres undefined)
inactive: growth inhibition [1] -3.75% | growth inhibition [2] -3.82% | viability increase [3] -0.55% | viability [4] 97.5% | viability [5] 93% | inhibition [6] 0.995% | RAM network inhibition [7] 6.16%

CSC(=NS(=O)(=O)c1ccc(C)cc1)SC
inactive: growth inhibition [1] -11% | growth inhibition [2] -20.2% | viability increase [3] -1.03% | viability [4] 94.6% | viability [5] 93.1% | inhibition [6] 2.02% | RAM network inhibition [7] 4.14%

Cc1nn(-c2ccccc2)c(C)c1C(=O)OCC(=O)Nc1ccc2c(c1)OCO2
inactive: growth inhibition [1] -15.6% | growth inhibition [2] -15.7% | viability increase [3] -0.97% | viability [4] 95.3% | viability [5] 92.9% | inhibition [6] 3.68% | RAM network inhibition [7] 3.09%

C=CCSc1nnc2c(n1)[nH]c1c(C)cccc12
inactive: growth inhibition [1] -27.3% | growth inhibition [2] 3.13% | viability increase [3] -5.97% | viability [4] 64.6% | viability [5] 65.6% | inhibition [6] 1.71% | RAM network inhibition [7] 5.38%

CCC(C)NC(=O)c1ccc(NC(=O)C2CCCO2)cc1 (centres undefined)
inactive: growth inhibition [1] -6.02% | growth inhibition [2] -6.03% | viability increase [3] 3.38% | viability [4] 100% | viability [5] 100% | inhibition [6] 4.56% | RAM network inhibition [7] 1.78%

Cn1ccnc1SCc1cn2cc(Br)ccc2n1
inactive: growth inhibition [1] 2.79% | growth inhibition [2] 22.2% | viability increase [3] -3.12% | viability [4] 91.8% | viability [5] 84.7% | inhibition [6] 1.51% | RAM network inhibition [7] 4.08%

COc1ccc(C(=O)Nc2c(F)c(F)c(F)c(F)c2F)c(OC)c1
inactive: growth inhibition [1] -11% | growth inhibition [2] 3.84% | viability increase [3] -1.15% | viability [4] 100% | viability [5] 102% | inhibition [6] 2.96% | RAM network inhibition [7] 2.45%

CCCOc1ccc(N2C(=O)CC(N3CCN(c4ccccc4F)CC3)C2=O)cc1 (centres undefined)
inactive: growth inhibition [1] -0.95% | growth inhibition [2] -3.87% | viability increase [3] 1.4% | viability [4] 94.7% | viability [5] 96.4% | inhibition [6] 0.125% | RAM network inhibition [7] 7.05%

COc1cc(C2C(C(N)=O)=C(C)Nc3nc(CCCO)nn32)cc(OC)c1OC (centres undefined)
inactive: growth inhibition [1] -3.16% | growth inhibition [2] -9.14% | viability increase [3] -0.36% | viability [4] 101% | viability [5] 95% | inhibition [6] 0.785% | RAM network inhibition [7] 0.15%

O=C(Nc1nnc(-c2ccco2)o1)C1CCCCC1
inactive: growth inhibition [1] -17% | growth inhibition [2] -13.8% | viability increase [3] -1.58% | viability [4] 99.1% | viability [5] 93.2% | inhibition [6] 1.52% | RAM network inhibition [7] 0.58%

O=C(Nc1ccc(Br)cc1F)c1ccncc1
inactive: growth inhibition [1] -7.26% | growth inhibition [2] -13.4% | viability increase [3] 1.37% | viability [4] 97% | viability [5] 98.6% | inhibition [6] 2.7% | RAM network inhibition [7] 5.07%

Cc1ccc(-c2cc3c(nn2)-c2ccccc2C3=O)cc1
inactive: growth inhibition [1] -17% | growth inhibition [2] -5.93% | viability increase [3] -6.54% | viability [4] 53.4% | viability [5] 49.6% | inhibition [6] 4.56% | RAM network inhibition [7] 7.67%

Cc1nc(C)c(C(=O)Nc2cccc(C)c2C)o1
inactive: growth inhibition [1] -5.6% | growth inhibition [2] -15.8% | viability increase [3] -3.05% | viability [4] 109% | viability [5] 90.1% | inhibition [6] 3.58% | RAM network inhibition [7] 1.53%

Cc1noc(C(=O)NCc2ccco2)c1Cl
inactive: growth inhibition [1] -10.3% | growth inhibition [2] -34.1% | viability increase [3] -3.01% | viability [4] 102% | viability [5] 101% | inhibition [6] 1.78% | RAM network inhibition [7] 2.4%

O=C(NCC1CCCO1)c1ccc2c(c1)OCO2 (centres undefined)
inactive: growth inhibition [1] -3.01% | growth inhibition [2] 6% | viability increase [3] 0.18% | viability [4] 98.4% | viability [5] 94.3% | inhibition [6] 0.385% | RAM network inhibition [7] 3.13%

N#CC1(c2ccccc2)CCCN1C(=O)c1ccco1 (centres undefined)
inactive: growth inhibition [1] -3.57% | growth inhibition [2] 3.69% | viability increase [3] -1.54% | viability [4] 104% | viability [5] 101% | inhibition [6] 2.25% | RAM network inhibition [7] 3.1%

O=C(CSc1ccccn1)c1ccc2c(c1)OCO2
inactive: growth inhibition [1] -3.07% | growth inhibition [2] 9.94% | viability increase [3] -0.21% | viability [4] 99.2% | viability [5] 96.2% | inhibition [6] 0.92% | RAM network inhibition [7] 2.86%

CCOC(=O)N1CCC(NC(=O)c2csc3c2CCCC3)CC1
inactive: growth inhibition [1] -3.1% | growth inhibition [2] -14.7% | viability increase [3] -2.82% | viability [4] 95.2% | viability [5] 93.6% | inhibition [6] 1.29% | RAM network inhibition [7] 3.9%
